The target in test [1] is T1, Receptor-interacting serine/threonine-protein kinase 2 (Homo sapiens, UniProt O43353). The test is described as follows: Relative binding affinity to RIP2 (unknown origin) by affinity selection mass spectrometry analysis. In outline:
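Test material was freed from the DNA headpiece by cleaving the tetrahydropyranyl linker with 0.1% formic acid at 60 °C for 1 h. The released compound was then tested by affinity selection mass spectrometry, and binding was expressed as relative binding affinity (%RBA).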

The target of test [2] is T1, Receptor-interacting serine/threonine-protein kinase 2. The test is described as follows: Inhibition of RIP2 (unknown origin) by biochemical assay.
Test [3] addresses Epidermal growth factor receptor (Homo sapiens, UniProt P00533). The test is described as follows: Inhibition of EGFR (unknown origin).
The target of test [4] is Vascular endothelial growth factor receptor 2 (Homo sapiens, UniProt P35968). The test is described as follows: Inhibition of VEGFR2 (unknown origin).
Vascular endothelial growth factor receptor 2, sequence (P35968 whole entry): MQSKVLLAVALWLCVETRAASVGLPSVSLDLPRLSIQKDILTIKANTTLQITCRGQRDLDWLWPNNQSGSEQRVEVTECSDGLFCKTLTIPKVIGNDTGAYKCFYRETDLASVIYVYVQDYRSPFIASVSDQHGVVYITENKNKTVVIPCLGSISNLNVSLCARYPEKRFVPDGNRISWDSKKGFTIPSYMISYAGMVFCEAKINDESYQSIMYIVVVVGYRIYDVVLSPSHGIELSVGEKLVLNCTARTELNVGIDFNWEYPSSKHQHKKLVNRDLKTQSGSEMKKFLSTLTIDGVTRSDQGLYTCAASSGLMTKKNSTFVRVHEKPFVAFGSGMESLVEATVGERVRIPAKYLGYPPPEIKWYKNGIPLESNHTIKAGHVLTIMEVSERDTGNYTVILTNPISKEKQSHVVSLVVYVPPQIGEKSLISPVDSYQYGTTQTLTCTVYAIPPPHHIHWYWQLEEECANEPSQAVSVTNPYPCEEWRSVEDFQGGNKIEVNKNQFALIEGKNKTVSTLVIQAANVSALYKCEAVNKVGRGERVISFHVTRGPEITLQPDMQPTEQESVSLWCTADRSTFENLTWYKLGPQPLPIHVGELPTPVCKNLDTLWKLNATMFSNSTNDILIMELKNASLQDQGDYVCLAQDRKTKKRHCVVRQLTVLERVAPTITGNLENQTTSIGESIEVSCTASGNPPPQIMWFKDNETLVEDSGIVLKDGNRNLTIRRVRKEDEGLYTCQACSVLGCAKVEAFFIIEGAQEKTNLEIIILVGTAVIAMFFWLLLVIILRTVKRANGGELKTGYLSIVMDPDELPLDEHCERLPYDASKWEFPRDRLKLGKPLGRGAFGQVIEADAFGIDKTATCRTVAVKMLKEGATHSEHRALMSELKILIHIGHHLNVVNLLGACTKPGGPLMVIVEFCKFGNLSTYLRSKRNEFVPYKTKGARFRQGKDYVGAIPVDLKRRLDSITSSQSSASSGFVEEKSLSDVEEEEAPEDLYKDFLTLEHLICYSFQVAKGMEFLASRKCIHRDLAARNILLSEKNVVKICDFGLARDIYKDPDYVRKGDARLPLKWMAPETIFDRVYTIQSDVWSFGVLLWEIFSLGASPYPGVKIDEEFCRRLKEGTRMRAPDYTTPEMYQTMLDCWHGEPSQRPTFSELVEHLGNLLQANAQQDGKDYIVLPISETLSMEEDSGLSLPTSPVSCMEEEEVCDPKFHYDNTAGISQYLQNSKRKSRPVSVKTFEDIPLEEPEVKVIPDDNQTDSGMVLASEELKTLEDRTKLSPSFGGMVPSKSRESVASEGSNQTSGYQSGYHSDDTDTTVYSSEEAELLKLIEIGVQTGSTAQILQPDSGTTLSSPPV
For test [5], the target named is T2, TGF-beta receptor type-1 (Homo sapiens, UniProt P36897).
T2 sequence (P36897 whole entry): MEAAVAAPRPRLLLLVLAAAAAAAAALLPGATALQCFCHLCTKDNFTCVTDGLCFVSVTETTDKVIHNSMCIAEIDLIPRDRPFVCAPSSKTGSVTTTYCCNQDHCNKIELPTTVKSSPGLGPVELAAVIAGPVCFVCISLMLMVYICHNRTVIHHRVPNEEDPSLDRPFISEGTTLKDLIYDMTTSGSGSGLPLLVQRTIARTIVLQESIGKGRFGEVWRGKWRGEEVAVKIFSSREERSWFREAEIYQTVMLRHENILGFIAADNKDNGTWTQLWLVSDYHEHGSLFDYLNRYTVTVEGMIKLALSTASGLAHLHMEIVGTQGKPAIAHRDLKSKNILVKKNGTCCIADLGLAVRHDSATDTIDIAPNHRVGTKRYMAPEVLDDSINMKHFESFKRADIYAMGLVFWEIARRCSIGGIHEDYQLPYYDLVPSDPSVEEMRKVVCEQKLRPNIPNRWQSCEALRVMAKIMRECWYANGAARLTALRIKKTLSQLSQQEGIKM
Description: Inhibition of ALK5 (unknown origin).

For test [6], the target named is T1, Receptor-interacting serine/threonine-protein kinase 2. Description: Inhibition of RIP2 (unknown origin).
Test [7] has the same target. Description: Inhibition of RIP2 (unknown origin) by fluorescence polarization based binding assay. In general terms: In fluorescence polarisation assays a small probe gives low polarisation when free and higher when bound to something large.

Where only a bound is given, the exact number is not on record here.

T1 sequence (O43353 whole entry): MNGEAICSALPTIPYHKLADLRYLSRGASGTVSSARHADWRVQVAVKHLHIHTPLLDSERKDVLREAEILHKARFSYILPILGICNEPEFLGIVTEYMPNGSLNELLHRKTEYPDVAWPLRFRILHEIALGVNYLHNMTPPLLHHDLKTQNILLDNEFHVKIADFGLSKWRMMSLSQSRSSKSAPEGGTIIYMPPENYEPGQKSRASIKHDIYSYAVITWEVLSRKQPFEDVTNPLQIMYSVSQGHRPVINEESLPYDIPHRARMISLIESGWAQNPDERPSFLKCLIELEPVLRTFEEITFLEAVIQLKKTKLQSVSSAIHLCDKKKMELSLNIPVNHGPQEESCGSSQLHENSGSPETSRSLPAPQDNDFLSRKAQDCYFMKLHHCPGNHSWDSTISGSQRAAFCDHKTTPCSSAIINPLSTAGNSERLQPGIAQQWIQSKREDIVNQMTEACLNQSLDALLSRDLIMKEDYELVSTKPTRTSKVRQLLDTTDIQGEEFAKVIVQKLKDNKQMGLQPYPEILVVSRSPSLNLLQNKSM
Epidermal growth factor receptor, sequence (P00533 whole entry): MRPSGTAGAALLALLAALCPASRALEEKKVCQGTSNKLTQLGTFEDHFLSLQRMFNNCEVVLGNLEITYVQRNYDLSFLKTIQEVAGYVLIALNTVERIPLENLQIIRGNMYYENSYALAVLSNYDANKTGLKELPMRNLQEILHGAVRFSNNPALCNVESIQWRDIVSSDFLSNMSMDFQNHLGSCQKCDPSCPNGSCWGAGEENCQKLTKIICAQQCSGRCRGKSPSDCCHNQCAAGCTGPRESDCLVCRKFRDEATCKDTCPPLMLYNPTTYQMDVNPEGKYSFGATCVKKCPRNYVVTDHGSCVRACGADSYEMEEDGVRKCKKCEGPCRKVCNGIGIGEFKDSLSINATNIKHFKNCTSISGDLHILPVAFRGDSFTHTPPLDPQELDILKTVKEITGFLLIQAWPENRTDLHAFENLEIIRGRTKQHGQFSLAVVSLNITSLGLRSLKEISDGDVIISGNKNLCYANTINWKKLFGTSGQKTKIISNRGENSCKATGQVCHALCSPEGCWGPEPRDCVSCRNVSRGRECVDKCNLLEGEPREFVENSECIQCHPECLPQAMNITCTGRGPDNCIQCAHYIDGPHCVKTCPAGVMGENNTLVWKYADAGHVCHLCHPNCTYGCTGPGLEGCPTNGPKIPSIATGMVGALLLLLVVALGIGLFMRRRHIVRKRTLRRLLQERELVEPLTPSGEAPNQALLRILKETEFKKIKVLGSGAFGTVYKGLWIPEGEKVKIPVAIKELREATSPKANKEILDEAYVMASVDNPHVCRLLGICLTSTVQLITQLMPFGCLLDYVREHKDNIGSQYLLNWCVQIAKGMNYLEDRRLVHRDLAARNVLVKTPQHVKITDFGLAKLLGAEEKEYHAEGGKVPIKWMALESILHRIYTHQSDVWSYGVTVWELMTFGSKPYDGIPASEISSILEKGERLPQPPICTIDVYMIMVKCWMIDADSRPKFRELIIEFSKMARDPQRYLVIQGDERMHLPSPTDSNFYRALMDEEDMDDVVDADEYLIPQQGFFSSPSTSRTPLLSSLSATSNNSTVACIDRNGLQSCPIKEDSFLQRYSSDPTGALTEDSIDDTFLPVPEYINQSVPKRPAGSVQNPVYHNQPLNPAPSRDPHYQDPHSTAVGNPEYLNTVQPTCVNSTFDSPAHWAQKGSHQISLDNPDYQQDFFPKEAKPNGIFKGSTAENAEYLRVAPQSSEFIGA

Turning to `NC(=O)c1cc(CNc2ccc3scnc3c2)cc(-c2ccc3c(Nc4ccc5scnc5c4)ccnc3c2)c1`, the RBA in test [1] was 58%. For orientation: IC50 means the midpoint of a concentration-inhibition curve. For the molecule `COCCNC(=O)c1cc(CNc2ccc(Cl)c(O)c2)cc(-c2ccc3c(Nc4ccc(Cl)c(O)c4)ccnc3c2)c1`, the IC50 in test [2] turned out to be 6 nM.

In the case of `Oc1cc(Nc2ccnc3cc(-c4ccccc4)ccc23)ccc1Cl`, the IC50 is 100 nM in test [3], below 1 nM in test [4], 79 nM in test [5] and 6 nM in test [6]. The molecule `COCCNC(=O)c1cc(CNc2ccc(Cl)c(O)c2)cc(-c2ccc3c(Cl)ccnc3c2)c1` had an IC50 in test [7] above 50 µM. In turn, `COCCn1c(-c2cnc(-c3ccc(Cl)cc3)[nH]2)nc2cc(C(=O)NCCO)ccc21` showed an RBA in test [1] of 30%. Same read-out and setting: in the case of `NC(=O)c1cc(C=O)cc(-c2ccc3c(Nc4ccc5scnc5c4)ccnc3c2)c1` it was 70%. `c1ccc(-c2ccc3c(Nc4ccc5scnc5c4)ccnc3c2)cc1`: the IC50 in test [3] came out at 2500 nM; in test [4] it was 16 nM; in test [5], 2500 nM; in test [6], 16 nM.

Source of the values: ChEMBL document CHEMBL4828713, “DNA-Encoded Library Hit Confirmation: Bridging the Gap Between On-DNA and Off-DNA Chemistry” (ACS Med Chem Lett, 2021).
